Measurements from different studies.
Each line is one published result; the experiments were not run side by side.
Effect on: cell growth or viability

`Cc1cccc(NC(=O)Nc2ccc(-c3ccc4ncn(Cc5ccccc5)c(=O)c4c3)cn2)c1` has an IC50 of 7.31 µM (HCC827; CCK-8; 72 h).
`O=C1CS/C(=N\c2ccc(F)cc2O)N1c1nnc(-c2ccc(C(F)(F)F)cc2/N=C2\SCC(=O)N2c2ccc(F)cc2O)s1` has an IC50 of 20.5 µM (WI-38; MTT).
For `Cc1ccc(S(=O)(=O)[O-])cc1.Nc1c([I+]c2ccccc2)c(=O)oc2ccccc12`, the IC50 was 35 µg/mL (HaCaT; MTT; 48 h).
`O=C(Nc1ccc(-c2ccc3ncn(Cc4ccccc4)c(=O)c3c2)cn1)C1CCCC1` gave an IC50 of > 10 µM (HCC827; CCK-8; 72 h).
For `O=C1CS/C(=N\c2cc(C(F)(F)F)ccc2-c2nnc(N3C(=O)CS/C3=N\c3ccc(F)cc3)s2)N1c1ccc(F)cc1`, the IC50 was 19.2 µM (WI-38; MTT).
`CCCn1cnc2ccc(-c3ccc(N4CCC(C)CC4=O)nc3)cc2c1=O` (stereo not shown) has an IC50 of > 10 µM (HCC827; CCK-8; 72 h).
For `CC1(P2(=O)CCCCC2)C=CCC=C1`, the IC50 was > 100 µM (HaCaT; MTT; 72 h).
For `CC(C)C(=O)Nc1ccc([N+](=O)[O-])c(C(F)(F)F)c1`, the IC50 was > 100 µM (HaCaT; MTS; 48 h).
With `CCCn1cnc2ccc(-c3ccc(NC(=O)c4ccccc4)nc3)cc2c1=O` the IC50 was 0.1 µM (HCC827; CCK-8; 72 h).
`O=C1CS/C(=N\c2ccccc2Cl)N1c1nnc(-c2ccc(C(F)(F)F)cc2/N=C2\SCC(=O)N2c2ccccc2Cl)s1` gave an IC50 of 49.2 µM (WI-38; MTT).
The IC50 of `CC1=CC(=O)C(C(C)C)=CC1=O` is reported as 56.9 µM (SNB-19; SRB; 48 h).
With `O=C1CS/C(=N\c2cc(C(F)(F)F)ccc2-c2nnc(N3C(=O)CS/C3=N\c3ccc(-c4ccccc4)cc3)s2)N1c1ccc(-c2ccccc2)cc1` the IC50 was 94.7 µM (WI-38; MTT).
`CCCCC(=O)Nc1ccc(-c2ccc3ncn(CCCF)c(=O)c3c2)cn1` has an IC50 of 0.092 µM (HCC827; CCK-8; 72 h).
The IC50 of `COc1ncccc1Cn1nc(-c2ccc(CO)o2)c2ccccc21` is reported as > 46 µM (HuCCT-1; ATP luminescence).
`CNC(=O)c1ccccc1Nc1cc(Nc2ccc(N3CCOCC3)cc2OC)ncc1C(F)(F)F` has an IC50 of 3.19 µM (ASPC1; MTT; 48 h).
`OCc1ccc(-c2nn(Cc3ccncc3)c3cccnc23)o1` gave an IC50 of > 46 µM (HuCCT-1; ATP luminescence).
The IC50 of `CCCCn1cnc2ccc(-c3ccc(NC(=O)Nc4ccc(CC)cc4)nc3)cc2c1=O` is reported as > 10 µM (HCC827; CCK-8; 72 h).
The IC50 of `CC(C)[C@@H]1NC(=O)/C(=C/c2cnc[nH]2)NC1=O` is reported as > 15 µM (ASPC1; SRB).
`OCc1ccc(-c2nn(Cc3ccncc3)c3ccccc23)o1` has an IC50 of > 46 µM (HuCCT-1; ATP luminescence).
